What is called clearance is the volume of plasma or blood freed of the substance per unit of time. The IC50 is the concentration that gives 50% inhibition. By half-life is commonly meant the time in which the quantity being followed falls by half. For orientation: inhibition means the share of the control response that was lost under treatment. In general, solubility refers to how much of the substance goes into solution per volume.

≈ marks a conversion by molar mass, not a printed value. Bounds are passed on as bounds.

This note sets out measurements from ChEMBL document CHEMBL1152806, “Discovery of a potent, selective, and orally efficacious pyrimidinooxazinyl bicyclooctaneacetic acid diacylglycerol acyltransferase-1 inhibitor” (J Med Chem, 2009).

Data set [1] is described as follows: Plasma clearance in marmosets at 1 to 3 mg/kg. Further details: dose 1-3 mg/kg. Conditions: callitrichinae sp. Format: ADME, organism-based.
Data set [2] concerns Rattus norvegicus. Put plainly: Reduction of plasma triacylglycerol excursion in 14 hrs fasted Han-Wistar rat at 0.1 mg/kg, po treated 2 hrs before bolus corn oil administration measured 1.5 hrs post corn oil challenge by oral lipid tolerance test relative to control. It counts as functional. Details: scale not given: the % may be the effect or the level left. The gist of the method: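 Male Han-Wistar rats (~230 g) on chow diet were fasted 14 h and given compound by oral gavage, suspended in HPMC/Tween. A corn oil bolus (5 mL/kg) followed 2 h later. After 1.5 h, blood was drawn from the abdominal vena cava and plasma TAG measured colorimetrically (GPO-PAP). Result is % reduction versus vehicle-treated controls; n = 6.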

A short description of data set [3]: Metabolic stability in rat alamethicin-activated microsomes assessed as conversion to acyl glucuronide form after 1 hr. Format: ADME, Microsome.
Data set [4] concerns the target T1, Diacylglycerol O-acyltransferase 1 (Homo sapiens, UniProt O75907).
T1 sequence (O75907 whole entry): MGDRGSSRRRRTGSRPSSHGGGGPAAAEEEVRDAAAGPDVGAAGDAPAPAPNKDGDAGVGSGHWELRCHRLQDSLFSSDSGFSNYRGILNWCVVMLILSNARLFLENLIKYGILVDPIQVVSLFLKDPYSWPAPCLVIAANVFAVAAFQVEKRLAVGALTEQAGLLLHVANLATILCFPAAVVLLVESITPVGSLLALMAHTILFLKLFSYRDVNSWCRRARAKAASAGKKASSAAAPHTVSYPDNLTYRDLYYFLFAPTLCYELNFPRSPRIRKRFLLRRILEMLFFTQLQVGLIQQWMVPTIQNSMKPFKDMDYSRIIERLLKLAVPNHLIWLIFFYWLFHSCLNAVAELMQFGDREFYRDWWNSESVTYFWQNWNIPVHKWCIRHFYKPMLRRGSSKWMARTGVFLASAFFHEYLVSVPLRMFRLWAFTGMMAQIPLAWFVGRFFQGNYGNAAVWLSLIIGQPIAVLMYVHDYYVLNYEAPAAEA
Nature of the data set: Inhibition of human recombinant DGAT1 expressed in Sf9 cells by liquid scintillography.

A short description of data set [5]: Half life in marmosets at 1 to 3 mg/kg, po. Format: ADME, organism-based. Details: dose 1-3 mg/kg, route oral. The conditions noted are these: callitrichinae sp., in vivo.
Data set [6] in a line: Plasma clearance in dog at 1 to 3 mg/kg. It counts as ADME, organism-based, Canis lupus familiaris. Details: dose 1-3 mg/kg.
The subject of data set [7] is Plasma. Nature of the data set: Fraction unbound in rat plasma by LC-UVMS. It counts as ADME, cell-free. The gist of the method:
(§1)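 Equilibrium dialysis in plasma of the relevant species at 37 °C; free and bound drug quantified by LC-UVMS; reported as % free.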

The next data set addresses T2, CYP1A2 (Homo sapiens, UniProt P05177).
T2 sequence (P05177 whole entry): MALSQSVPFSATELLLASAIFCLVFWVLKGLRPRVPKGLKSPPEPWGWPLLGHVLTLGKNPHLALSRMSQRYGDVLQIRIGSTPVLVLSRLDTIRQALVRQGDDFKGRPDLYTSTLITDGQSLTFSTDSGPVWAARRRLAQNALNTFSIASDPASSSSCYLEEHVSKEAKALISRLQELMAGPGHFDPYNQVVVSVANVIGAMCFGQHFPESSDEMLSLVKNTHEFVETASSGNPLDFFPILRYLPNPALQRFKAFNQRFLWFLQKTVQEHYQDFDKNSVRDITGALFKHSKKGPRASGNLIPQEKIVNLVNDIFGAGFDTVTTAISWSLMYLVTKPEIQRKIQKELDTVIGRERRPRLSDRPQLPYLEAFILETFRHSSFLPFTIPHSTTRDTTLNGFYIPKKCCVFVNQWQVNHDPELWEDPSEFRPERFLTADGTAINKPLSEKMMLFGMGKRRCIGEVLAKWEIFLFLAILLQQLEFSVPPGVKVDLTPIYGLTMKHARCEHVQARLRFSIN
Put plainly: Inhibition of CYP1A2 at 30 uM. It counts as ADME.

Data set [8] is described as follows: Volume of distribution at steady state in rat at 1 to 3 mg/kg. Further details: dose 1-3 mg/kg. It counts as ADME, organism-based. Conditions: in vivo, read-out: Vdss.
A further data set has as its target CYP2C19 (Homo sapiens, UniProt P33261). Nature of the data set: Inhibition of CYP2C19 at 30 uM. Format: ADME.
For data set [9], the system named is Plasma. Put plainly: Fraction unbound in human plasma by LC-UVMS. It counts as ADME, cell-free. The gist of the method: as §1
Data set [10] can be described thus: Aqueous solubility at pH 7.4. It counts as physicochemical. Conditions: buffer.
Data set [11] in a line: Apparent permeability from basolateral to apical side in MDCK cells at 10 uM. It counts as ADME, cell-based, Canis lupus familiaris. The conditions noted are these: dog, read-out: permeability. The gist of the method: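 Cultured MDCK cells incubated with compound at 10 µM; apparent permeability (Papp, ×10^-6 cm/s) measured in both apical-to-basolateral and basolateral-to-apical directions.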

Another data set addresses CYP2C9 (Homo sapiens, UniProt P11712). Nature of the data set: Inhibition of CYP2C9 at 30 uM. Format: ADME.
Data set [12] has as its system Rattus norvegicus. Nature of the data set: Reduction of adipose triacylglycerol synthesis in 14 hrs fasted Han-Wistar rat assessed as decrease in ratio of [3H]palmitic acid incorporation into TAG and DAG at 1 mg/kg, po after 1.5 hrs relative to control. Format: functional. Further details: scale not given: the % may be the effect or the level left. The gist of the method: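 Male Han-Wistar rats (~300 g) on chow diet were given compound by oral gavage, suspended in HPMC/Tween. At 1.5 h they were anaesthetised with inactin and a bolus of [3H]-palmitic acid was given via a jugular cannula. Epididymal fat was taken 20 min later, homogenised in duplicate with [14C]-oleic acid internal standard, and lipids separated by HPLC. Result is % reduction of the TAG/DAG label ratio versus vehicle; n = 10.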

Data set [13] in a line: Half life in dog at 1 to 3 mg/kg, iv. It counts as ADME, organism-based, Canis lupus familiaris. Further details: dose 1-3 mg/kg, route intravenous. The conditions noted are these: in vivo.
Data set [14] deals with T3, Diacylglycerol O-acyltransferase 2 (Homo sapiens) (UniProt Q96PD7).
T3 sequence (whole entry): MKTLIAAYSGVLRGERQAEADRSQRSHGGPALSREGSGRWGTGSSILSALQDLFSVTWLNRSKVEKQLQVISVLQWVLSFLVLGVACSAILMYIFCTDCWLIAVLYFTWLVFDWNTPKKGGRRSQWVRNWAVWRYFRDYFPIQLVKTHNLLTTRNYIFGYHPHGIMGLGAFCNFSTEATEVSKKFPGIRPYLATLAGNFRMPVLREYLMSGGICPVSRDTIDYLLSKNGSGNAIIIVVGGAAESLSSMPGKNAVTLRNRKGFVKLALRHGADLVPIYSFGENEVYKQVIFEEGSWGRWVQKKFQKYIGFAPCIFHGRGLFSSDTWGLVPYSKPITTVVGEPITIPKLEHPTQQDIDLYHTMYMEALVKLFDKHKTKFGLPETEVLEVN
Put plainly: Inhibition of human DGAT2 at 10 uM by liquid scintillography.

For another data set, the target named is CYP2D6 (Homo sapiens, UniProt P10635). Put plainly: Inhibition of CYP2D6 at 30 uM. It counts as ADME.
Sequence of CYP2D6 (P10635 whole entry): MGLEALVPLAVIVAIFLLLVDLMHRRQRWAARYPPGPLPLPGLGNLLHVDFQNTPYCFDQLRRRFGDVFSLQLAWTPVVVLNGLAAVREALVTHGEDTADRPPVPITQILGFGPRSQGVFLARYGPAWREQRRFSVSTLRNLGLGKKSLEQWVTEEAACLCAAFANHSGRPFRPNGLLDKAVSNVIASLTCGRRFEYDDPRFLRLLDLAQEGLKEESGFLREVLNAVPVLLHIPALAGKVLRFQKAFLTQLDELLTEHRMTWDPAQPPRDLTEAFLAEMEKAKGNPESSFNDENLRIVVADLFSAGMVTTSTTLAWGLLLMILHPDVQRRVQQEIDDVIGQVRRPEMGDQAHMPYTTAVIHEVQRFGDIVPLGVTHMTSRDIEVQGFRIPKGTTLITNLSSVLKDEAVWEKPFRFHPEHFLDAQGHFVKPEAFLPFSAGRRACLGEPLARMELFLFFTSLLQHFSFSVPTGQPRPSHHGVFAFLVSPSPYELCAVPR

Sequence of CYP2C9 (P11712 whole entry): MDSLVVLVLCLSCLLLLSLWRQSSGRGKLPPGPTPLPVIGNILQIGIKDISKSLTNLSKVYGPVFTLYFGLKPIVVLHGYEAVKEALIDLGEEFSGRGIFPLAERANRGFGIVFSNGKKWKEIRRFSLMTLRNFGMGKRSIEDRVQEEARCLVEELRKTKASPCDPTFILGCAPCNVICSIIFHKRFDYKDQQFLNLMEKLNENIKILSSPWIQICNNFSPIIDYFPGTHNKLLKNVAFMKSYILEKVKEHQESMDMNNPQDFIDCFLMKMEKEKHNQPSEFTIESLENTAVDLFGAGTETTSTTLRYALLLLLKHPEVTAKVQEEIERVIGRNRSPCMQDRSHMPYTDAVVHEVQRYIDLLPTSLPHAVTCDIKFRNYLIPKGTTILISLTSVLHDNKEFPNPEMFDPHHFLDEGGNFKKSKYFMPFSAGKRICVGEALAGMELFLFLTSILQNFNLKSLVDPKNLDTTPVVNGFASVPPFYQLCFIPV
Sequence of CYP2C19 (P33261 whole entry): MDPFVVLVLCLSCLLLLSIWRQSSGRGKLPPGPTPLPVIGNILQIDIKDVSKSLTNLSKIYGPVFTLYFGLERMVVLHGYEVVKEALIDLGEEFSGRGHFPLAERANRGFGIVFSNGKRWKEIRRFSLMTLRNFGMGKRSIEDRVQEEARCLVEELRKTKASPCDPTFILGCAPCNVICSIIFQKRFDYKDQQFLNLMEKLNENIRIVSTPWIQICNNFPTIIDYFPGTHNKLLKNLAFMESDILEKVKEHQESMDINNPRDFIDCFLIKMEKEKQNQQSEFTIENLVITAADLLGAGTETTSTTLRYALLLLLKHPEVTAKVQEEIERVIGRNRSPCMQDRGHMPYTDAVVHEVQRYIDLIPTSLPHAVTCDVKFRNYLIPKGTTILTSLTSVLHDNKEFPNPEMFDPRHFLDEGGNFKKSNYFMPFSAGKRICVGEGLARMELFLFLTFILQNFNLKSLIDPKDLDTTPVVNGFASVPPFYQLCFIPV

On to `CC1(C)Oc2ncnc(N)c2N=C1c1ccc(C23CCC(CC(=O)O)(CC2)CC3)cc1`, for which the results for the clearance in data set [1] and in data set [6] were 0.78 mL/min/kg and 3.3 mL/min/kg, respectively. Further, the Activity in the data set with Rattus norvegicus [2] is given as 38%; in the data set with Rattus norvegicus [12] it was 37%. Further, the Stability in data set [3] worked out at 9%. For the same compound, the IC50 in data set [4] was found to be 15 nM. In addition, the results for the half-life in data set [5] and in data set [13] were 9.5 h and 8.6 h, respectively. Besides, the Fu with Plasma [7] is recorded as 0.91%; with Plasma [9], 1%. Besides, the inhibition at 30 µM against CYP1A2, against CYP2C19, against CYP2C9 and at CYP2D6 was below 25% in each case. The Vd in data set [8] was 0.7 L/kg. In addition, in data set [10], the solubility worked out at 12 µM (≈ 5.05 µg/mL). Moreover, the Papp B→A at 10 µM in data set [11] came out at 26 ×10⁻⁶ cm/s. Besides, in data set [14], the inhibition amounted to 0%.
